The source made the active and inactive calls. The rule behind the calls is not given here.
Key:
Cavia porcellus [1] = assay: Inhibition of Leukotriene D4 induced bronchoconstriction when compound was administered perorally at a dose of 25 mg/kg in guinea pig; format: functional; conditions: route oral
Procedure, shortened: (§1)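 Single-dose screen in guinea pigs, with n animals per group. Significance versus control used a two-tailed Student's t test (p < 0.05), or one-way ANOVA with contrasts based on each treatment's difference from its own control mean.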

Cavia porcellus [2] = assay: Inhibition of ovalbumin-induced bronchoconstriction when compound was administered perorally at a dose of 25 mg/kg in guinea pig; format: functional; conditions: route oral; procedure, shortened: as §1
Cavia porcellus [3] = assay: Inhibition of Leukotriene D4 induced bronchoconstriction when compound was administered intraduodenally at a dose of 25 mg/kg in guinea pig
Cavia porcellus [4] = assay: Inhibitory dose of the intragastrically administered compound (120 min before giving agonist) that produced a 50% inhibition of leukotriene D4 induced bronchoconstriction in guinea pigs; format: functional; conditions: po, read-out: ID50 (the source's name)
Procedure, shortened: (§2)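 Guinea pigs, awake, dosed intragastrically 120 min before agonist challenge (95 min before anesthetic). The LTD4 challenge was given intravenously; ovalbumin served as antigen. ID50 is the dose giving 50% inhibition of LTD4- or ovalbumin-induced bronchoconstriction.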

Cavia porcellus [5] = assay: Inhibitory dose of the intraduodenally administered compound (10 min before giving agonist) that produced a 50% inhibition of ovalbumin induced bronchoconstriction in guinea pigs; format: functional; conditions: intraduodenal, read-out: ID50 (the source's name)
Procedure, shortened: (§3)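 Guinea pigs, intraduodenal dosing, with LTD4 or ovalbumin challenge. ID50 is the dose of antagonist giving 50% inhibition of the induced bronchoconstriction.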

Cavia porcellus [6] = assay: Relative inhibitor potency of the intragastrically administered compound with Wy-48,252 against ovalbumin induced bronchoconstriction in guinea pigs; format: functional
Procedure, shortened: (§4)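 Intragastric dosing of awake guinea pigs 120 min before agonist (95 min before anesthetic), with LTD4 or ovalbumin challenge.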

Cavia porcellus [7] = assay: Relative inhibitor potency of the intragastrically administered compound with Wy-48,252 against leukotriene D4 induced bronchoconstriction in guinea pigs; format: functional; procedure, shortened: as §4
Cavia porcellus [8] = assay: Inhibitory dose of the intraduodenally administered compound (10 min before giving agonist) that produced a 50% inhibition of leukotriene D4 induced bronchoconstriction in guinea pigs; format: functional; conditions: intraduodenal, read-out: ID50 (the source's name); procedure, shortened: as §3
Cavia porcellus [9] = assay: Relative inhibitor potency of the intraduodenally administered compound with Wy-48,252 against leukotrien D4 induced bronchoconstriction in guinea pigs; format: functional
Cavia porcellus [10] = assay: Inhibitory dose of the intragastrically administered compound (120 min before giving agonist) that produced a 50% inhibition of ovalbumin induced bronchoconstriction in guinea pigs; format: functional; conditions: po, read-out: ID50 (the source's name); procedure, shortened: as §2
Cavia porcellus [11] = assay: Relative inhibitor potency of the intraduodenally administered compound with Wy-48,252 against ovalbumin induced bronchoconstriction in guinea pigs; format: functional
Cavia porcellus [12] = organism: Cavia porcellus; assay: Activity against leukotriene C4-induced contraction of guinea pig trachea, in the presence of glutathione
Cavia porcellus [13] = assay: Inhibition of ovalbumin-induced bronchoconstriction when compound was administered intraduodenally at a dose of 10 mg/kg in guinea pig; format: functional; conditions: route intraduodenal; procedure, shortened: as §1
Rattus norvegicus [14] = assay: Compound at 100 mg/kg was administered intragastrically and tested in a rat carrageenan paw edema assay; format: functional; conditions: po, route intragastric
Cyclooxygenase = biological target: T1, Cyclooxygenase (Rattus norvegicus, UniProt P35355+Q63921); assay: Inhibitory concentration to inhibit Prostaglandin G/H synthase in the rat; format: protein assay
T1 sequence (P35355 whole entry): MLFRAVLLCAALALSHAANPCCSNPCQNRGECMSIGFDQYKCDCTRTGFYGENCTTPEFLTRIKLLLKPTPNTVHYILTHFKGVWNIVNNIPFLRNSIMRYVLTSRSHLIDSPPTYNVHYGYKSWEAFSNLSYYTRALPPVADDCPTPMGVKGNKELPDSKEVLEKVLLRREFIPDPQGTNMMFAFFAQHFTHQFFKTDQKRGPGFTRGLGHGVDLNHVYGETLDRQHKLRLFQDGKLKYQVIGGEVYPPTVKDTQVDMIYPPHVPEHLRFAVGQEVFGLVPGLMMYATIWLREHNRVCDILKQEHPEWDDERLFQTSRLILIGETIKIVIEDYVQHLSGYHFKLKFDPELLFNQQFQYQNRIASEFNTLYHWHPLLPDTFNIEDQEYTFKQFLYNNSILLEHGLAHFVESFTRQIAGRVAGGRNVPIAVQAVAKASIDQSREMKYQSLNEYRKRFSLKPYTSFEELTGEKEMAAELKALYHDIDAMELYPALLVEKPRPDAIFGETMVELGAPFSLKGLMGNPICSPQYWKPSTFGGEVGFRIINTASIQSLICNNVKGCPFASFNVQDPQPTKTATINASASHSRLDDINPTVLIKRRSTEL
T1 sequence (Q63921 whole entry): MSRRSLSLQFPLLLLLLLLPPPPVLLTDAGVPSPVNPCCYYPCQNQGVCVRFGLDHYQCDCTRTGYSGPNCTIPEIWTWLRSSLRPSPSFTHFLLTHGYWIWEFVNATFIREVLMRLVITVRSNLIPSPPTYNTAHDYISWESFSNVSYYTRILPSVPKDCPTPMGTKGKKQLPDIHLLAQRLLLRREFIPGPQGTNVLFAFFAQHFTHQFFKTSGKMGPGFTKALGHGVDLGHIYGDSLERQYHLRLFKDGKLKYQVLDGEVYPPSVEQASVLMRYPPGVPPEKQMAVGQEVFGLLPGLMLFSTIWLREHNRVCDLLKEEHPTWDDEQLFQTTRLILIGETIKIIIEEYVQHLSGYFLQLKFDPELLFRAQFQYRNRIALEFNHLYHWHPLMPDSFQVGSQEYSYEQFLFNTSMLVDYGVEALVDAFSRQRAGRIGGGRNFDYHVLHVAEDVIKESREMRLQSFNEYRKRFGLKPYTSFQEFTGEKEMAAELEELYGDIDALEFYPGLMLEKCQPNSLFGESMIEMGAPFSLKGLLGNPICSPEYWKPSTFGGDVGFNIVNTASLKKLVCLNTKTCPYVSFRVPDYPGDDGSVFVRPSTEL
Procedure, shortened: (§5)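 Rat PMN assay, measuring 5-lipoxygenase and cyclooxygenase activity. IC50 values are in μM.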

[15] = Dissociation constant was determined; format: physicochemical
Procedure, shortened: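 Isolated guinea pig trachea pretreated with indomethacin and L-cysteine, then contracted with LTD4. Antagonism of the LTD4-induced contraction was expressed as a pKB value.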

[16] = Binding studies using tritium-labelled leukotriene D4; set-up: species or system Cavia porcellus
[17] = biological target: T2, Polyunsaturated fatty acid 5-lipoxygenase (Rattus norvegicus, UniProt P12527); assay: Inhibitory concentration to inhibit 5-lipoxygenase in the rat; procedure, shortened: as §5
T2 sequence (P12527 whole entry): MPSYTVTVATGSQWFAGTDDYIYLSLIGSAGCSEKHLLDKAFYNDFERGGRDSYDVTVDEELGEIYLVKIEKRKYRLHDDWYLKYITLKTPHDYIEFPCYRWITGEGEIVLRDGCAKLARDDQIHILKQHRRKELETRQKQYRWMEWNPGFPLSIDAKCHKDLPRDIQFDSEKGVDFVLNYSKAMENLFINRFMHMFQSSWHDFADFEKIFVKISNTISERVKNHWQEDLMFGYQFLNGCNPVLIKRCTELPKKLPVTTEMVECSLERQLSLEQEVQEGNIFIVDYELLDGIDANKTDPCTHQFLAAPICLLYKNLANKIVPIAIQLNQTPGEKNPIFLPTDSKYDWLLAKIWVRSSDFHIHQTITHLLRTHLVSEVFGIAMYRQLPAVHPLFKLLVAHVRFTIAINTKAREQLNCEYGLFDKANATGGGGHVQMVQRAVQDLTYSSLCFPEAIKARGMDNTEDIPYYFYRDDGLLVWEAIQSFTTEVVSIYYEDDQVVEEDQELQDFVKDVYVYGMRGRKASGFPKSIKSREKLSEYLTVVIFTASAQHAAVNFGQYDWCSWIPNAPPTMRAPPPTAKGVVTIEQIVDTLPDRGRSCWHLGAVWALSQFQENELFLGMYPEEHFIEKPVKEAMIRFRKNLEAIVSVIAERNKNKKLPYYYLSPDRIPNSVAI

Mus musculus [18] = assay: Compound was administered intragastrically and tested in a mouse ear edema assay; Inactive; format: functional, organism-based
Cavia porcellus [19] = assay: Inhibition of ovalbumin-induced bronchoconstriction when compound was administered perorally at a dose of 50 mg/kg in guinea pig; format: functional; conditions: route oral; procedure, shortened: as §1
Cavia porcellus [20] = assay: Inhibition of ovalbumin-induced bronchoconstriction when compound was administered intraduodenally at a dose of 50 mg/kg in guinea pig; format: functional; conditions: route intraduodenal; procedure, shortened: as §1
Cavia porcellus [21] = assay: Percentage inhibition of Leukotriene D4 when Compound was administered perorally at a dose of 50 mg/kg in guinea pig,; format: functional; conditions: route oral; procedure, shortened: as §1
Cavia porcellus [22] = assay: Inhibition of Leukotriene D4 induced bronchoconstriction in guinea pig by 50 mg/kg i.d.; conditions: at 50 mg/kg
Cavia porcellus [23] = assay: Inhibition of ovalbumin-induced bronchoconstriction when compound was administered intraduodenally at a dose of 25 mg/kg in guinea pig; format: functional; conditions: route intraduodenal; procedure, shortened: as §1
Cavia porcellus [24] = assay: Inhibitory dose of intraduodenally administered compound (10 min before giving agonist) that produced a 50% inhibition of leukotriene D4 induced bronchoconstriction in guinea pig; format: functional; conditions: intraduodenal, read-out: ID50 (the source's name); procedure, shortened: as §3
Rattus norvegicus [25] = assay: Percent inhibition of compound (50 mg/kg) in the rat carrageenan paw edema assay; format: functional
Procedure, shortened: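 Rat carrageenan paw edema, with compound given intragastrically. Read-out is percent inhibition of edema.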

[26] = Disassociation constant was determined; format: ADME
Procedure, shortened: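 Isolated guinea pig trachea, pretreated with indomethacin and L-cysteine, contracted with LTD4. Antagonism was expressed as a pKB value.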

Cavia porcellus [27] = assay: Inhibitory dose of the intraduodenally administered compound (10 min before giving agonist)that produced a 50% inhibition of ovalbumin induced bronchoconstriction in guinea pigs; format: functional; conditions: intraduodenal, read-out: ID50 (the source's name); procedure, shortened: as §3
Mus musculus [28] = assay: Percent inhibition of TPA-induced inflammation at 1 mg/ear in the mouse ear edema; format: functional
Cavia porcellus [29] = assay: Relative inhibitor potency of the intraduodenally administered compound with Wy-48,252 against lovalbumininduced bronchoconstriction in guinea pigs; format: functional

Molecule `O=S(=O)(Nc1cccc(SCc2ccc3ccccc3n2)c1)C(F)(F)F` has an inhibition in vivo at 25 mg/kg (Cavia porcellus [1]) of 97%, an inhibition in vivo at 25 mg/kg (Cavia porcellus [2]) of 59% and an inhibition (Cavia porcellus [3]) of 85%.

In the case of `CCCc1c(OCCCCc2nnn[nH]2)ccc(C(C)=O)c1O` [TOMELUKAST], the ED50 (Cavia porcellus [4]) is reported as 32 mg/kg, the ED50 (Cavia porcellus [5]) is reported as 19 mg/kg and the Relative inhibitor potency (Cavia porcellus [6]) is reported as 1. It also gave a Relative inhibitor potency (Cavia porcellus [7]) of 1, an ED50 (Cavia porcellus [8]) of 6 mg/kg and a Relative inhibitor potency (Cavia porcellus [9]) of 1. It also gave an ED50 (Cavia porcellus [10]) of 38 mg/kg and a Relative inhibitor potency (Cavia porcellus [11]) of 1.

For `O=S(=O)(Nc1cccc(OCc2ccc3ccccc3n2)c1)C(F)(F)F` [RITOLUKAST], the ED50 (Cavia porcellus [4]) was 0.1 mg/kg, the ED50 (Cavia porcellus [5]) was 3 mg/kg and the Dose (Cavia porcellus [12]) was 30 µM. The ED50 (Cavia porcellus [8]) was 0.3 mg/kg, the inhibition in vivo at 10 mg/kg (Cavia porcellus [13]) was 73% and the ED50 (Cavia porcellus [10]) was 0.6 mg/kg. The inhibition in vivo at 100 mg/kg (Rattus norvegicus [14]) was 20%, the inhibition in vivo at 25 mg/kg (Cavia porcellus [1]) was 100% and the IC50 (Cyclooxygenase) was 3300 nM. It also gave a pKB [15] of 7.7, a Kd [16] of 35 nM and an IC50 [17] of 4600 nM. For the same molecule, the inhibition (Mus musculus [18]) was “inactive” and the inhibition in vivo at 25 mg/kg (Cavia porcellus [2]) was 69%.

In the case of `CCS(=O)(=O)Nc1cccc(OCc2nc3ccccc3s2)c1`, the inhibition in vivo at 50 mg/kg (Cavia porcellus [19]) is reported as 32%, the inhibition in vivo at 50 mg/kg (Cavia porcellus [20]) is reported as 35% and the inhibition in vivo at 50 mg/kg (Cavia porcellus [21]) is reported as 13%. The inhibition (Cavia porcellus [22]) was 41%.

`O=S(=O)(Nc1cccc(OCc2ncc3ccccc3n2)c1)C(F)(F)F` showed an inhibition in vivo at 25 mg/kg (Cavia porcellus [23]) of 78%, an inhibition in vivo at 25 mg/kg (Cavia porcellus [1]) of 97% and an inhibition in vivo at 25 mg/kg (Cavia porcellus [2]) of 23%.

In the case of `O=S(=O)(Nc1ccc2ccc(OCc3ccc4ccccc4n3)cc2c1)C(F)(F)F`, the ED50 (Cavia porcellus [4]) is reported as 0.25 mg/kg, the inhibition in vivo at 50 mg/kg (Cavia porcellus [19]) is reported as 83% and the Relative inhibitor potency (Cavia porcellus [6]) is reported as 6. It also gave an inhibition in vivo at 50 mg/kg (Cavia porcellus [20]) of 86%, a Relative inhibitor potency (Cavia porcellus [7]) of 128 and an ED50 (Cavia porcellus [24]) of 1.4 mg/kg. The Inhibition (Rattus norvegicus [25]) was 63%, the pKB [26] was 7.04 and the ED50 (Cavia porcellus [27]) was 0.46 mg/kg. For the same molecule, the Relative inhibitor potency (Cavia porcellus [9]) was 4, the ED50 (Cavia porcellus [10]) was 6.1 mg/kg and the Inhibition (Mus musculus [28]) was 34%. For the same molecule, the IC50 (Cyclooxygenase) was 11900 nM, the IC50 [17] was 230 nM and the Relative inhibitor potency (Cavia porcellus [29]) was 41. It also gave an inhibition (Cavia porcellus [22]) of 99%.

From ChEMBL document CHEMBL1124479, “N-[(arylmethoxy)phenyl] and N-[(arylmethoxy)naphthyl] sulfonamides: potent orally active leukotriene D4 antagonists of novel structure” (J Med Chem, 1989)
